Where two headings read alike, the source gives them in different places. One block for each compound: values may come before it.
What was measured:
[1] = biological target: T1, hMC4R (Homo sapiens, UniProt P32245); format: cell-based
[2] = biological target: T1, hMC4R; assay: PRESTO-Tango β-arrestin2 recruitment assay, HTLA cells transfected with hMC4R; format: cell-based
[3] = biological target: T1, hMC4R; assay: AlphaScreen cAMP Schild analysis, inhibition of NDP-MSH agonist stimulation; format: cell-based; settings: antagonism of NDP-MSH, pA2 = −log(Ki)
Summary of the method: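 HEK293 cells stably expressing Flag-tagged hMC4R (calcium phosphate transfection, G418 selection), lifted with Versene, 10,000 cells/well in HBSS stimulation buffer (0.5 mM IBMX, 5 mM HEPES, 0.1% BSA, pH 7.4).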

[4] = biological target: mMC4R-NanoLuc and mMC4R-HaloTag homodimer (Mus musculus, UniProt P56450); assay: NanoBRET ligand-induced response of the mMC4R homodimer; format: cell-based
mMC4R-NanoLuc and mMC4R-HaloTag homodimer, sequence (P56450 whole entry): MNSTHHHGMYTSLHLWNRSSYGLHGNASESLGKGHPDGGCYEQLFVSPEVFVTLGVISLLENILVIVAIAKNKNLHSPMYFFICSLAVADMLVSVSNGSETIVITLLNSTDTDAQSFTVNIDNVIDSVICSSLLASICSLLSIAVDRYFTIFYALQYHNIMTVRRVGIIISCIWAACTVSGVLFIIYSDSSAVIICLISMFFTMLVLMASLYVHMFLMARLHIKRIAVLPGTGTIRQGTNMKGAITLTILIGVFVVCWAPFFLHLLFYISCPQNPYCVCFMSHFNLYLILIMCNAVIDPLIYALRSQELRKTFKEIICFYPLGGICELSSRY
mMC4R-NanoLuc and mMC4R-HaloTag homodimer, sequence (P56450 whole entry): as above

[5] = biological target: human melanocortin-4 receptor (hMC4R-Flag) (human) (UniProt P32245)
human melanocortin-4 receptor (hMC4R-Flag) (human), sequence (P32245 whole entry): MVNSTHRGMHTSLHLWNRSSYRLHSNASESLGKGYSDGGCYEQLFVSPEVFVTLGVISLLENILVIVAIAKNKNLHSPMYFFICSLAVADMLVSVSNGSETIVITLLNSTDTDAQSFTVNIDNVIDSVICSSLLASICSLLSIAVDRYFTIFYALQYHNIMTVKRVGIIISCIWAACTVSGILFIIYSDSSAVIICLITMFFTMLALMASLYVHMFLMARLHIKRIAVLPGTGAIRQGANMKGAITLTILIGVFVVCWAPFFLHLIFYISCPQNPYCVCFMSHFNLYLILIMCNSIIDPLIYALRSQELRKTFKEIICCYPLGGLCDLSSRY

[6] = tested on: hMC4R; settings: 1 µM, not significant; cited from earlier work

T1 sequence (P32245 whole entry): as above

cAMP signaling EC50 (AlphaScreen, HEK293 cells stably expressing hMC4R) [5]: 0.03 nM
Compound: MTII (peptide)

reduction in BRET signal compared to basal signal ([4]; ligand at 10 µM): 15%
Compound: α-MSH [reference compound]
decrease of mean BRET signal compared to basal BRET signal [6]: approximately 20%

cAMP signaling EC50 (AlphaScreen, HEK293 cells stably expressing hMC4R) [5]: 0.06 nM
Compound: NDP-MSH (peptide)

More lines, now with the values behind:

Compound: CC(=O)N[C@@H](Cc1c[nH]cn1)C(=O)N[C@H](Cc1ccc2ccccc2c1)C(=O)N[C@@H](CCCNC(=N)N)C(=O)N[C@@H](Cc1c[nH]c2ccccc12)C(=O)N1CCC[C@H]1C(=O)NCC(=O)N1CCC[C@H]1C(=O)NCC(=O)N1CCC[C@H]1C(=O)NCC(=O)N1CCC[C@H]1C(=O)NCC(=O)N1CCC[C@H]1C(=O)NCC(=O)N1CCC[C@H]1C(=O)NCC(=O)N[C@@H](Cc1c[nH]cn1)C(=O)N[C@H](Cc1ccccc1)C(=O)N[C@@H](CCCNC(=N)N)C(=O)N[C@@H](Cc1c[nH]c2ccccc12)C(N)=O [CJL-1–63]
cAMP pharmacology ([1]; hMC4R): single digit nanomolar potent agonists

Compound: Ac-His-DNal(2ʹ)-Arg-Trp-NH2 [CJL-1–80]
cAMP signaling, % of maximal signal at 10 µM compared to control NDP-MSH maximal signal ([1]; hMC4R, at 10 µM): 50%
β-Arrestin recruitment, % of maximal signal at 10 µM compared to control NDP-MSH maximal signal ([2]; hMC4R): 30% at 10 µM
β-Arrestin recruitment, % of maximal signal at 10 µM compared to control NDP-MSH maximal signal ([2]; hMC4R, listed as Ac-His-DNal(2ʹ)-Arg-Trp-NH2): 30%
pA2 (Schild analysis) [3]: 7.82±0.03
change in BRET signal from basal levels ([4]; 10^−5, 10^−7 and 10^−9 M): no significant changes

Compound: CC(=O)N[C@@H](Cc1c[nH]cn1)C(=O)N[C@H](Cc1ccc2ccccc2c1)C(=O)N[C@@H](CCCNC(=N)N)C(=O)N[C@@H](Cc1c[nH]c2ccccc12)C(=O)NCCCOCCOCCOCCCNC(=O)COCC(=O)NCCCOCCOCCOCCCNC(=O)COCC(=O)N[C@@H](Cc1c[nH]cn1)C(=O)N[C@H](Cc1ccccc1)C(=O)N[C@@H](CCCNC(=N)N)C(=O)N[C@@H](Cc1c[nH]c2ccccc12)C(N)=O [CJL-5–74]
cAMP pharmacology ([1]; hMC4R): single digit nanomolar potent agonists

Compound: CC(=O)NCCCOCCOCCOCCCNC(=O)COCC(=O)N[C@@H](Cc1c[nH]cn1)C(=O)N[C@H](Cc1ccccc1)C(=O)N[C@@H](CCCNC(=N)N)C(=O)N[C@@H](Cc1c[nH]c2ccccc12)C(N)=O [CJL-1–116]
EC50 [1]: 2 ± 0.3 nM
EC50 [2]: 140 ± 70 nM
fold increase in β-arrestin recruitment potency compared to CJL-1–14 ([2]; hMC4R): < 3 fold
